ChEMBL document CHEMBL5257020, “Discovery of a 9-mer Cationic Peptide (LTX-315) as a Potential First in Class Oncolytic Peptide” (J Med Chem, 2016)
Where a SMILES comes first, the peptide text is derived from it. [ ]: non-standard residue; d: D form. ξ: configuration not given here. ξAla(9-anthryl) = NC(Cc1c2ccccc2cc2ccccc12)C(=O)O; Dip = N[C@H](C(=O)O)C(c1ccccc1)c1ccccc1; ξBip = NC(Cc1ccc(-c2ccccc2)cc1)C(=O)O; ξDip = NC(C(=O)O)C(c1ccccc1)c1ccccc1; ξ1Nal = NC(Cc1cccc2ccccc12)C(=O)O; ξ2Nal = NC(Cc1ccc2ccccc2c1)C(=O)O; ξOrn = NCCCC(N)C(=O)O; ξDab = NCCC(N)C(=O)O; ξDap = NCC(N)C(=O)O

Legend:
[1] = Cytotoxicity against mouse AT84 cells assessed as inhibition of cell proliferation incubated for 4 hrs by MTT assay; type: functional, cell-based; details: AT84, 4 h
[2] = Cytotoxicity against human MRC5 cells assessed as inhibition of cell proliferation incubated for 4 hrs by MTT assay; type: toxicity, cell-based
In short: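 MRC-5 human embryonic lung fibroblasts cultured in MEM with 2 mM L-glutamine and 10% FBS, without antibiotics, at 37 °C in humidified 5% CO2. Cultures were tested for mycoplasma. IC50 from three or more independent measurements, given as mean ± SD.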

A20 = assay: Cytotoxicity against mouse A20 lymphoma cells assessed as inhibition of cell proliferation incubated for 4 hrs by MTT assay; type: functional, cell-based; details: A20, 4 h
In short: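 Murine A20 cells cultured in RPMI-1640 with 2 mM L-glutamine, 1.5 g/L sodium bicarbonate, 4.5 g/L glucose, 10 mM HEPES, 1.0 mM sodium pyruvate, 0.05 mM 2-mercaptoethanol and 10% FBS, without antibiotics, at 37 °C, 5% CO2. IC50 from three or more independent measurements, given as mean ± SD.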

[3] = Stability in pooled and cryopreserved rat hepatocytes assessed as intrinsic clearance measured per 10^6 cells at 1 uM measured for 90 mins by LC-MS/MS analysis; type: ADME, cell-based, Hepatocyte; details: read-out: CLH
In short: (§1)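 Pooled cryopreserved hepatocytes at 0.5 million cells/mL, incubated at about 37 °C with 1 μM initial peptide. Supernatant after centrifugation analysed by LC–MS/MS (MRM) using a D-Trp7,9,10-substance P internal standard. Peak height was referenced to time zero, and t1/2 = −0.693/slope of ln concentration vs time. Clint = 0.693/t1/2 × Vinc per million cells. Testosterone, midazolam and 4-methylumbelliferone were the positive controls. Duplicates; mean of two experiments.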

[4] = Stability in pooled and cryopreserved human hepatocytes assessed as half life at 1 uM measured for 90 mins by LC-MS/MS analysis; type: ADME, cell-based, Hepatocyte
In short: (§2)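 Pooled cryopreserved rat or human hepatocytes, 0.5 million cells/mL, ~37 °C, peptide at 1 μM initial. Supernatants analysed by LC–MS/MS with peak height referenced to time zero. t1/2 = −0.693/slope of ln concentration vs time. Duplicate experiments. Testosterone, midazolam and 4-methylumbelliferone served as metabolic-competence controls.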

[5] = Stability in pooled and cryopreserved rat hepatocytes assessed as half life at 1 uM measured for 90 mins by LC-MS/MS analysis; type: ADME, cell-based, Hepatocyte; in short: as §2
[6] = Stability in pooled and cryopreserved human hepatocytes assessed as intrinsic clearance measured per 10^6 cells at 1 uM measured for 90 mins by LC-MS/MS analysis; type: ADME, cell-based, Hepatocyte; details: read-out: CLH; in short: as §1

Row | Structure (SMILES) | IC50 [1] [µM] | IC50 at 4 h [2] [µM] | IC50 (A20) [µM] | hepatocyte CLint at 1 µM [3] [µL/min/1e6 cells] | half-life at 1 µM [4] [min] | half-life at 1 µM [5] [min] | hepatocyte CLint at 1 µM [6] [µL/min/1e6 cells]
1 | NCCCC[C@H](NC(=O)[C@H](Cc1c[nH]c2ccccc12)NC(=O)[C@H](Cc1c[nH]c2ccccc12)NC(=O)[C@H](CCCCN)NC(=O)[C@H](CCCCN)NC(=O)[C@@H](NC(=O)[C@H](Cc1c[nH]c2ccccc12)NC(=O)[C@H](CCCCN)NC(=O)[C@@H](N)CCCCN)C(c1ccccc1)c1ccccc1)C(N)=O (H-KKW[Dip]KKWWK-NH2) | 113 | > 347 | 134 |  |  |  | 
2 | NCCCC[C@H](NC(=O)[C@H](Cc1c[nH]c2ccccc12)NC(=O)[C@H](Cc1c[nH]c2ccccc12)NC(=O)[C@H](CCCCN)NC(=O)[C@H](CCCCN)NC(=O)C(Cc1ccc(-c2ccccc2)cc1)NC(=O)[C@H](Cc1c[nH]c2ccccc12)NC(=O)[C@H](CCCCN)NC(=O)[C@@H](N)CCCCN)C(N)=O (stereo not given in full) (H-KKW[ξBip]KKWWK-NH2) | 27.3 | 174 | 18.7 |  |  |  | 
3 | NCCCC[C@H](NC(=O)[C@H](Cc1c[nH]c2ccccc12)NC(=O)[C@H](Cc1c[nH]c2ccccc12)NC(=O)[C@H](CCCCN)NC(=O)[C@H](CCCCN)NC(=O)C(Cc1ccc2ccccc2c1)NC(=O)[C@H](Cc1c[nH]c2ccccc12)NC(=O)[C@H](CCCCN)NC(=O)[C@@H](N)CCCCN)C(N)=O (stereo not given in full) (H-KKW[ξ2Nal]KKWWK-NH2) | 29.3 | 257 | 26 |  |  |  | 
4 | NCCCC[C@H](NC(=O)[C@H](Cc1c[nH]c2ccccc12)NC(=O)[C@H](Cc1c[nH]c2ccccc12)NC(=O)[C@H](CCCCN)NC(=O)[C@H](CCCCN)NC(=O)C(Cc1c2ccccc2cc2ccccc12)NC(=O)[C@H](Cc1c[nH]c2ccccc12)NC(=O)[C@H](CCCCN)NC(=O)[C@@H](N)CCCCN)C(N)=O (stereo not given in full) (H-KKW[ξAla(9-anthryl)]KKWWK-NH2) | 11 | 40 | 9.3 |  |  |  | 
5 | NCCCC[C@H](NC(=O)[C@H](Cc1c[nH]c2ccccc12)NC(=O)C(NC(=O)[C@H](CCCCN)NC(=O)[C@H](CCCCN)NC(=O)[C@H](Cc1c[nH]c2ccccc12)NC(=O)[C@H](Cc1c[nH]c2ccccc12)NC(=O)[C@H](CCCCN)NC(=O)[C@@H](N)CCCCN)C(c1ccccc1)c1ccccc1)C(N)=O (stereo not given in full) (H-KKWWKK[ξDip]WK-NH2) | 25.3 | 102 | 12.3 |  |  |  | 
6 | Cc1cc(=O)oc2cc(O)ccc12 [HYMECROMONE] |  |  |  | 373 | 11 | 4 | 127
7 | C[C@]12CC[C@H]3[C@@H](CCC4=CC(=O)CC[C@@]43C)[C@@H]1CC[C@@H]2O [TESTOSTERONE] |  |  |  | 811 |  |  | 333
8 | NCCCC[C@H](NC(=O)[C@H](Cc1c[nH]c2ccccc12)NC(=O)[C@H](Cc1c[nH]c2ccccc12)NC(=O)[C@H](CCCCN)NC(=O)[C@H](CCCCN)NC(=O)C(Cc1cccc2ccccc12)NC(=O)[C@H](Cc1c[nH]c2ccccc12)NC(=O)[C@H](CCCCN)NC(=O)[C@@H](N)CCCCN)C(N)=O (stereo not given in full) (H-KKW[ξ1Nal]KKWWK-NH2) | 26.3 | 238 | 24 |  |  |  | 
9 | NCC(N)C(=O)NC(CN)C(=O)N[C@@H](Cc1c[nH]c2ccccc12)C(=O)NC(C(=O)NC(CN)C(=O)NC(CN)C(=O)N[C@@H](Cc1c[nH]c2ccccc12)C(=O)N[C@@H](Cc1c[nH]c2ccccc12)C(=O)NC(CN)C(N)=O)C(c1ccccc1)c1ccccc1 (stereo not given in full) (H-[ξDap][ξDap]W[ξDip][ξDap][ξDap]WW[ξDap]-NH2) | 154 | 516 | 67.7 |  |  |  | 
10 | NCCC(N)C(=O)NC(CCN)C(=O)N[C@@H](Cc1c[nH]c2ccccc12)C(=O)NC(C(=O)NC(CCN)C(=O)NC(CCN)C(=O)N[C@@H](Cc1c[nH]c2ccccc12)C(=O)N[C@@H](Cc1c[nH]c2ccccc12)C(=O)NC(CCN)C(N)=O)C(c1ccccc1)c1ccccc1 (stereo not given in full) (H-[ξDab][ξDab]W[ξDip][ξDab][ξDab]WW[ξDab]-NH2) | 14.3 | 97.7 | 8.3 |  |  |  | 
11 | NCCCC[C@H](NC(=O)[C@H](Cc1c[nH]c2ccccc12)NC(=O)[C@H](Cc1c[nH]c2ccccc12)NC(=O)[C@H](CCCCN)NC(=O)[C@H](CCCCN)NC(=O)C(NC(=O)[C@H](Cc1c[nH]c2ccccc12)NC(=O)[C@H](CCCCN)NC(=O)[C@@H](N)CCCCN)C(c1ccccc1)c1ccccc1)C(N)=O (stereo not given in full) (H-KKW[ξDip]KKWWK-NH2) | 24.7 | 287 | 25.7 |  |  |  | 
12 | NCCCC[C@H](NC(=O)C(NC(=O)[C@H](Cc1c[nH]c2ccccc12)NC(=O)[C@H](CCCCN)NC(=O)[C@H](CCCCN)NC(=O)[C@H](Cc1c[nH]c2ccccc12)NC(=O)[C@H](Cc1c[nH]c2ccccc12)NC(=O)[C@@H](N)CCCCN)C(c1ccccc1)c1ccccc1)C(N)=O (stereo not given in full) (H-KWWKKW[ξDip]K-NH2) |  | 43.9 | 13.5 |  |  |  | 
13 | Cc1ncc2n1-c1ccc(Cl)cc1C(c1ccccc1F)=NC2 [MIDAZOLAM] |  |  |  | 51 | > 200 | 27 | < 7
14 | NCCCC[C@H](NC(=O)[C@H](Cc1c[nH]c2ccccc12)NC(=O)[C@H](Cc1c[nH]c2ccccc12)NC(=O)[C@H](CCCCN)NC(=O)[C@H](CCCCN)NC(=O)[C@H](Cc1c[nH]c2ccccc12)NC(=O)[C@H](Cc1c[nH]c2ccccc12)NC(=O)[C@H](CCCCN)NC(=O)[C@@H](N)CCCCN)C(N)=O (H-KKWWKKWWK-NH2) | 31 | > 357 | 37.3 |  |  |  | 
15 | NCCCC[C@H](NC(=O)C(NC(=O)[C@H](Cc1c[nH]c2ccccc12)NC(=O)[C@H](CCCCN)NC(=O)[C@H](CCCCN)NC(=O)[C@H](Cc1c[nH]c2ccccc12)NC(=O)[C@@H](N)Cc1c[nH]c2ccccc12)C(c1ccccc1)c1ccccc1)C(N)=O (stereo not given in full) (H-WWKKW[ξDip]K-NH2) |  | 53.2 | 20.3 |  |  |  | 
16 | NCCCC[C@H](NC(=O)C(NC(=O)[C@H](Cc1c[nH]c2ccccc12)NC(=O)[C@H](CCCCN)NC(=O)[C@H](CCCCN)NC(=O)C(NC(=O)[C@H](Cc1c[nH]c2ccccc12)NC(=O)[C@H](CCCCN)NC(=O)[C@@H](N)CCCCN)C(c1ccccc1)c1ccccc1)C(c1ccccc1)c1ccccc1)C(N)=O (stereo not given in full) (H-KKW[ξDip]KKW[ξDip]K-NH2) | 15 | 80 | 12 |  |  |  | 
17 | NCCCC[C@H](NC(=O)C(NC(=O)[C@H](Cc1c[nH]c2ccccc12)NC(=O)[C@H](CCCCN)NC(=O)[C@H](CCCCN)NC(=O)[C@@H](N)Cc1c[nH]c2ccccc12)C(c1ccccc1)c1ccccc1)C(N)=O (stereo not given in full) (H-WKKW[ξDip]K-NH2) |  | 460 | 247 |  |  |  | 
18 | NCCCC(N)C(=O)NC(CCCN)C(=O)N[C@@H](Cc1c[nH]c2ccccc12)C(=O)NC(C(=O)NC(CCCN)C(=O)NC(CCCN)C(=O)N[C@@H](Cc1c[nH]c2ccccc12)C(=O)N[C@@H](Cc1c[nH]c2ccccc12)C(=O)NC(CCCN)C(N)=O)C(c1ccccc1)c1ccccc1 (stereo not given in full) (H-[ξOrn][ξOrn]W[ξDip][ξOrn][ξOrn]WW[ξOrn]-NH2) | 23 | 323 | 21.7 |  |  |  | 
19 | NCCCC[C@H](NC(=O)[C@H](Cc1c[nH]c2ccccc12)NC(=O)[C@H](Cc1c[nH]c2ccccc12)NC(=O)[C@H](CCCCN)NC(=O)[C@H](CCCCN)NC(=O)[C@H](Cc1c[nH]c2ccccc12)NC(=O)C(NC(=O)[C@H](CCCCN)NC(=O)[C@@H](N)CCCCN)C(c1ccccc1)c1ccccc1)C(N)=O (stereo not given in full) (H-KK[ξDip]WKKWWK-NH2) | 36.7 | 488 | 51.7 |  |  |  | 
